Efflux pump inh – inhibitors of Candida efflux pumps in yeast, primary screen, S. cerevisiae, Nile Red, multiplex | S. cerevisiae Candida pump triplex | inhibition, % at 10 µM | 330,000 tested, 0.44% active;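 active = plate passing quality check with inhibition over a set limit, or well fluorescence over plate mean plus 4 SD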;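 note: Nile Red retained in pooled yeast measured as flow cytometry median fluorescence; higher means more Nile Red kept so more efflux inhibition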
H9c2 TAG inh – inhibitors of triacylglycerol accumulation, primary screen, cell-based, uHTS, fluorescence, H9c2; H9c2 cells, Nile Red lipid (TAG) fluorescence; cells loaded with 200 µM oleic acid; inhibition, % at 12.5 µM; 230,000 tested, 0.66% active;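 active = pattern-corrected inhibition of lipid staining of at least 50% with the nuclear-stain viability signal not falling by more than 50%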
MC4R ag barr – MC4R agonists recruiting beta-arrestin, primary screen, cell-based, luminescence, agonist arm of biased-ligand search. Melanocortin receptor 4 (Homo sapiens), P32245. U2OS MC4R beta-arrestin complementation; percent of melanotan II response, DMSO zero. activation, % at 8.9 µM. 360,000 tested, 0.98% active. AID 540308, 2011;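 active = activation above a per-plate cutoff, the mean activation of sample wells on that plate plus 3 SD, cut at about 8% in these data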
Target sequence (P32245 whole entry, looked up): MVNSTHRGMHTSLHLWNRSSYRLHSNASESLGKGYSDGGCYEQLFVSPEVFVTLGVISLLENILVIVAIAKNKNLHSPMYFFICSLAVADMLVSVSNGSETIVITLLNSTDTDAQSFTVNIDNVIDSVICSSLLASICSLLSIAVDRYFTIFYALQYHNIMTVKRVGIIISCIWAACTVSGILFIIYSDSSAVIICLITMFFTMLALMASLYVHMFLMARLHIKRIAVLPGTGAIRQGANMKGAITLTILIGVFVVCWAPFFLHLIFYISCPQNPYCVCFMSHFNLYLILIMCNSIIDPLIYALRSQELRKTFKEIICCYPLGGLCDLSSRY
Calb FLC – C. albicans growth inhibition with fluconazole, primary screen, CaCi-2 strain, Alamar Blue fluorescence; C. albicans CaCi-2 (fluconazole-resistant clinical isolate) + fluconazole, 48 h; growth inhibition, % (test concentration not listed); 300,000 tested, 0.57% active; AID 1979, 2009;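 active = growth inhibition above about 58% in most replicates, limit read from the data, passing the limit was not always enough; inconclusive = exactly half the replicates above a set limit; inactive = most replicates below a set limit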;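 note: all wells also contain fluconazole at 8 µg/ml as a sub-toxic cotreatment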
MC4R antagonist – MC4R antagonists of cAMP signaling, primary screen, cell-based, TR-FRET, antagonist arm of biased-ligand search | MC4R-expressing cells, MTII-stimulated cAMP, LANCE TR-FRET | inhibition, % at 6.5 µM | 360,000 tested, 0.48% active | AID 540295, 2011;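 active = inhibition above its plate's cutoff, the mean of tested wells on that plate plus 3 SD, cut at about 29% in these data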
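Material: human MC4R-expressing U2OS cells. Probe or stimulus: Melanotan II challenge. Dosing: 6.5 µM single dose. Times: 30-min compound, 1-h challenge, 1-h detection, room temperature. Technique: TR-FRET with Eu-cAMP and labeled anti-cAMP, 671 nm. Replication: singlicate.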
GalR3 antagonist – GalR3 antagonists in HEK293 cells, primary screen, cell-based, fluorescence readout. Galanin receptor type 3 (Homo sapiens), O60755. HEK293 GalR3-CNG cAMP membrane potential fluorescence; galR3 body fused to GalR1 C-terminus. inhibition, % at 3 µM. 360,000 tested, 0.44% active. AID 651719, 2012;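 active = inhibition above the screen-wide average plus 3 SD, cut at about 13% in these data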;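 note: forskolin and galanin both at EC90 stimulate the cells; cAMP rise reported by CNG channel membrane potential dye signal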
Target sequence (O60755 1-299 limits assumed): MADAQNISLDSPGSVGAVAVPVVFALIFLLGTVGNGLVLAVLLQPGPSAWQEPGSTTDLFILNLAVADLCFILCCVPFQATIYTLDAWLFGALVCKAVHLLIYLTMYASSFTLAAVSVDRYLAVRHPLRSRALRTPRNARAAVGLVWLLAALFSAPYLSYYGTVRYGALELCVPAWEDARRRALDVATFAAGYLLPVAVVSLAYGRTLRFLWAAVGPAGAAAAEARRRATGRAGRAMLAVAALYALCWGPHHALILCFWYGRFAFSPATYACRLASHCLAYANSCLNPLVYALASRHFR
U2OS cAMP counter – nonselective cAMP signaling inhibitors, parental cells, counter-screen for MC4R biased antagonist project, cell-based, TR-FRET, U2OS, forskolin, triplicate. shares compounds with MC4R antagonist. LANCE TR-FRET. inhibition, % at 6.5 µM. 1,600 tested, 26% active. AID 602193, 2012;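 active = mean inhibition over triplicates above the low-control well mean plus 3 SD, set per campaign, cut at about 13% in these data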;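 note: signal is single emission at 671 nm which falls as cellular cAMP rises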
MC4R cAMP antag – MC4R cAMP antagonists, retest, confirmation, cell-based, TR-FRET. shares compounds with MC4R antagonist. MC4R-expressing cells, MTII-stimulated cAMP. inhibition, % at 6.5 µM. 1,600 tested, 27% active. AID 602195, 2012; in the data active = inhibition above about 29%
Of the large screens only hits and unclear results are named; the others gave an inactive call (follow-up assays come after a bar, where shown); ! = not confirmed by another sample. Compounds with a hit are over-represented: about 2.9% of the library has one in this group of screens.

O=C(O)c1cc(-c2ccc3c(c2)OCO3)nc2ccc(Br)cc12	MC4R antagonist 37 | U2OS cAMP counter inactive | MC4R cAMP antag 30
CCC(=Cc1ccccc1OC)c1ccncc1	none (no result: Efflux pump inh, Calb FLC)
O=C(OCn1nnc2ccccc2c1=O)c1ccc(F)c(S(=O)(=O)N2CCOCC2)c1	none (no result: Efflux pump inh, Calb FLC)
O=C1N(Cc2cccc(Cl)c2)C[C@@H]2C[C@@H](c3cccc4cccnc34)N3CCC[C@@]123	MC4R antagonist 34 | U2OS cAMP counter inactive | MC4R cAMP antag inactive
Cn1nccc1-c1ccc(C(=O)NCc2ccc(Cl)cc2)c2occc12	none (no result: Efflux pump inh, Calb FLC, GalR3 antagonist)
Cc1ccc(CN2CCC=CS2(=O)=O)cc1	none (no result: Efflux pump inh, H9c2 TAG inh, MC4R ag barr, Calb FLC, MC4R antagonist)
Cc1ccc(-n2nc3c(=O)n(CC(=O)NCc4ccc(C)o4)nc(C)c3c2C)cc1	none (no result: H9c2 TAG inh)
CC(=O)OC[C@@H]1CN(Cc2ccccc2)C[C@H](n2cnc3c(N4CCOCC4)ncnc32)O1	none (no result: Efflux pump inh, Calb FLC)
CO/N=C/c1ccc(Sc2ccc(C)cc2)c([N+](=O)[O-])c1	MC4R antagonist 29 | U2OS cAMP counter inactive | MC4R cAMP antag inactive
CCN(CC)C(=O)C(=O)Nc1ccc(Oc2ccccc2)cc1	MC4R antagonist 33 | U2OS cAMP counter inactive | MC4R cAMP antag inactive
Cc1cc(C)n(CCNC(=O)[C@@H](Cc2ccccc2)NC(=O)[C@H]2O[C@@H](n3ccc(=O)[nH]c3=O)[C@H](O)[C@@H]2O)n1	none (no result: Efflux pump inh, H9c2 TAG inh, MC4R ag barr, Calb FLC, MC4R antagonist)
CC(C)C[C@H]1COc2c(Cl)cccc2S(=O)(=O)N1Cc1cccc(Cl)c1	none (no result: Efflux pump inh, H9c2 TAG inh, MC4R ag barr, Calb FLC, MC4R antagonist)
CC1=C(C(=O)N2CCCCCC2)CC(CC(=O)NCCc2ccccn2)C(=O)N1Cc1ccc(F)cc1 (configuration not stated)	none (no result: Efflux pump inh, H9c2 TAG inh, MC4R ag barr, Calb FLC, MC4R antagonist)
COc1ccc2sc(-c3ccc(N(C)C)cc3)c(C#Cc3cncn3C)c2c1	MC4R antagonist 38 (no result: Calb FLC) | U2OS cAMP counter inactive | MC4R cAMP antag 37
O=C(Cc1ccc(F)cc1)NCCc1cnc[nH]1	MC4R antagonist 31 (no result: H9c2 TAG inh) | U2OS cAMP counter inactive | MC4R cAMP antag inactive
O=S(=O)(O)c1nc2ccccc2[nH]1	MC4R antagonist 35 | U2OS cAMP counter inactive | MC4R cAMP antag inactive
COC(=O)c1ccc(N2NC(=O)/C(=C/c3cc(OC)c(OC)c(OC)c3)C2=O)cc1	MC4R antagonist 36 (no result: H9c2 TAG inh) | U2OS cAMP counter inactive | MC4R cAMP antag inactive
CSc1ccc(C(=O)C2CCCN(C(=O)CCn3cncn3)C2)cc1 (configuration not stated)	none
CCn1c2ccccc2c2cc(/C=N/NC(=O)c3ccc(O)cc3)ccc21	MC4R antagonist 29 (no result: H9c2 TAG inh) | U2OS cAMP counter inactive | MC4R cAMP antag inactive
COc1ccc(O)c(/C=C2/SC(=S)N(Cc3ccccc3)C2=O)c1	none (no result: H9c2 TAG inh)
Nc1ncnc2c1ncn2[C@@H]1O[C@H](C(=O)N2CCC[C@@H]2C(=O)OCc2ccccc2)[C@@H](O)[C@H]1O	none (no result: Efflux pump inh, H9c2 TAG inh, MC4R ag barr, Calb FLC, MC4R antagonist)
C=C(C)Cn1c2ccc(NC(=O)NCc3ccccc3)cc2c(=O)n1C	none (no result: Efflux pump inh, Calb FLC)
O=C1C(SCCO)=C(SCCO)C(=O)c2ccccc21	MC4R antagonist 97 (no result: Calb FLC, GalR3 antagonist) | U2OS cAMP counter 102 | MC4R cAMP antag 143
O=C(COc1ccccc1F)Nc1nnc(-c2ccncc2)s1	none
O=C(c1cccs1)N(Cc1nc2sc3c(c2c(=O)[nH]1)CCCC3)C1CCCC1	MC4R antagonist 30 | U2OS cAMP counter inactive | MC4R cAMP antag inactive
CC1CCC2(CC1)NC(=O)N(CC(=O)NC(=O)Nc1ccc3c(c1)OCCO3)C2=O (configuration not stated)	MC4R antagonist 29 | U2OS cAMP counter inactive | MC4R cAMP antag inactive
O=C1c2ccc([N+](=O)[O-])cc2S(=O)(=O)N1Cc1ccccc1	MC4R antagonist 32.7 (no result: H9c2 TAG inh) | U2OS cAMP counter 28.3 | MC4R cAMP antag 50.3
CCCNC(=O)C1(C)CCN(C(=O)C2(c3ccc(Cl)cc3)CCCC2)C1 (configuration not stated)	none (no result: Efflux pump inh, Calb FLC)
CCOC(=O)c1c(C)[nH]c(C)c1C(=O)COC(=O)c1cc(OC)cc(OC)c1	none (no result: H9c2 TAG inh)
CCCNC(=O)C1(C)CCN1C(=O)Cc1ccc(C(C)C)cc1 (configuration not stated)	none (no result: Efflux pump inh, Calb FLC)
COc1ccc(/C=C/C(=O)c2ccc([N+](=O)[O-])o2)cc1	MC4R antagonist 30 | U2OS cAMP counter inactive | MC4R cAMP antag inactive
Cc1ccc(S(=O)(=O)N2CCC(C(=O)Nc3nnc(C4CCCC4)s3)CC2)cc1	none (no result: H9c2 TAG inh)
O=C(O)c1cnn(-c2nc(-c3cccc([N+](=O)[O-])c3)cs2)c1C(F)(F)F	MC4R antagonist 33 (no result: H9c2 TAG inh) | U2OS cAMP counter inactive | MC4R cAMP antag inactive
O=C1Nc2cccc3c2N(CCC3)C2=C1CCC2	MC4R antagonist 30 (no result: Efflux pump inh, Calb FLC) | U2OS cAMP counter inactive | MC4R cAMP antag inactive
O=C(CSc1ccccn1)C12CC3CC(CC(C3)C1)C2	MC4R antagonist 32 (no result: H9c2 TAG inh) | U2OS cAMP counter inactive | MC4R cAMP antag inactive
Cc1csc(NC(=O)Cc2ccccc2Cl)n1	none (no result: H9c2 TAG inh)
CCOC(=O)C(C)(C)N(Cc1ccc(C)cc1)S(=O)(=O)c1ccc(Cl)c([N+](=O)[O-])c1	MC4R antagonist 31 (no result: H9c2 TAG inh) | U2OS cAMP counter 20 | MC4R cAMP antag 52
CCc1nnc(NC(=O)c2nc(S(=O)(=O)Cc3cccc(C)c3)ncc2Cl)s1	MC4R antagonist 38.7 (no result: H9c2 TAG inh) | U2OS cAMP counter 19.8 | MC4R cAMP antag 32.4
CCN1CCCC1CNC(=O)c1cc2c(-c3cccc(OC)c3)nn(C)c2s1 (configuration not stated)	none
Cc1ccc(F)cc1NC(=O)CCNC(=O)c1ccc([N+](=O)[O-])cc1	none (no result: H9c2 TAG inh)
COn1c(SCc2ccc(Cl)cc2)nc2ccccc2c1=O	none (no result: H9c2 TAG inh)
Cc1ccc(NC(=O)c2cncc(Br)c2)cc1S(=O)(=O)N(C)C	MC4R antagonist 29 (no result: H9c2 TAG inh) | U2OS cAMP counter inactive | MC4R cAMP antag inactive
Cc1ccc[n+](CC(=O)Nc2cc(C(F)(F)F)ccc2Cl)c1	none (no result: H9c2 TAG inh)
CC(C)[C@H](NC(=O)N1CCOCC1)C(=O)N1CCC[C@H]1C(=O)NCc1ccccc1	none (no result: Efflux pump inh, H9c2 TAG inh, MC4R ag barr, Calb FLC, MC4R antagonist)
O=C(NCc1ccco1)c1cc(S(=O)(=O)N2CCCC2)ccc1Cl	none
